Screens (PubChem BioAssay)
OXTR ag: human OXTR agonists, primary screen, fluorescence, CHO-OTR cells, Fluo-8 calcium | Fluo-8 calcium fluorescence; normalized: DMSO 0%, oxytocin 100% | activation, % at 3 µM | hit rate 0.32% among 320,000 | AID 2435, 2010;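 active = activation above the mean of all tested compounds plus 3 SD, cutoff set per screening run, cut at about 20% in these data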;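 note: peak over basal fluorescence ratio from a 100 s FLIPR kinetic read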
zfTRPN1 agonist: zebrafish TRPN1 channel agonists, primary screen, cell-based, HEK293, calcium fluorescence | hit rate 0.18% among 220,000 | activation, % at 3 µM | transient receptor potential cation channel N1 (TRPN1/NompC), Danio rerio | HEK293 zebrafish TRPN1-YFP, Fluo-8 calcium fluorescence; 100% = response to 87 µM carbachol;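 active = activation above its plate's cutoff, the mean activation of test wells on that plate plus 3 SD, cut at about 19% in these data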
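Material: zebrafish TRPN1-YFP in HEK293 cells. Doses: one dose of 3 µM, 0.3% DMSO. Incubation: dye 1 h 37 °C plus 30 min RT. Measured by: intracellular calcium fluorescence with Fluo-8.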
TRPML3 ag: human TRPML3 channel agonists, primary screen, cell-based, HEK293 TRPML3-YFP, Fluo-8 calcium fluorescence, 3 µM | Mucolipin-3 (Homo sapiens), Q8TDD5 | 100% = the carbachol control signal | activation, % at 3 µM | hit rate 0.29% among 220,000;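 active = activation above its plate's cutoff, the mean activation of the plate's test wells plus 3 SD, cut at about 12% in these data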
Target sequence (Q8TDD5 whole entry, looked up): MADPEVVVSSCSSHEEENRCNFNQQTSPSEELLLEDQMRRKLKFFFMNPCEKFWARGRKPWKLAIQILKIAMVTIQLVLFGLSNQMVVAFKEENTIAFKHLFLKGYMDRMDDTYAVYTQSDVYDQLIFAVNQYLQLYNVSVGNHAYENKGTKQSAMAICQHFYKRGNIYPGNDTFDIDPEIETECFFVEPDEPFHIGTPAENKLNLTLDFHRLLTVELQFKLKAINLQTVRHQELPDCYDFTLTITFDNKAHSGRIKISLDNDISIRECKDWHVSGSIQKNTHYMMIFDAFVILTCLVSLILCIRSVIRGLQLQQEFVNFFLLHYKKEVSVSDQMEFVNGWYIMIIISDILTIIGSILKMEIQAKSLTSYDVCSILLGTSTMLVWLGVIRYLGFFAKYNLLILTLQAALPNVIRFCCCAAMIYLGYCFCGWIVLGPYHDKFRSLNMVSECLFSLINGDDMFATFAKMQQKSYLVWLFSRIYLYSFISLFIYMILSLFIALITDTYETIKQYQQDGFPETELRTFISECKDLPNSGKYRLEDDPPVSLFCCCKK
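Test system: TRPML3-YFP stable HEK293 cells. Doses: single point at 3 µM. Incubation: dye loading 1 h 37 °C then 30 min ambient, 125 s read. Signal: Fluo-8 calcium dye fluorescence, ex 470-495, em 515-575 nm. Measure: percent activation from peak-to-basal fluorescence ratio, scaled between DMSO and carbachol.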
OXTR potentiator: human OXTR potentiators, primary screen, fluorescence, CHO-OTR cells, Fluo-8 calcium. activation, % at 3 µM. Fluo-8 calcium fluorescence, potentiator mode; 0% = oxytocin EC15, 100% = EC100. AID 2445, 2010. hit rate 0.061% among 320,000;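 active = activation above that plate's cutoff, the mean activation of tested compounds plus 3 SD, cut at about 6.6% in these data, passing the limit was not always enough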
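Material: CHO-OTR cells, human receptor; compound dosing: single dose, 3.0 µM nominal final compound concentration; schedule: 6 min compound pre-incubation at room temperature, 100 s kinetic read; measured by: kinetic Fluo-8 calcium fluorescence; read-out basis: % activation vs EC15 and EC100 oxytocin; controls: EC15 oxytocin alone as 0%, 75 nM oxytocin as 100%; replicates: singlicate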
V1R ag counter: agonists of human V1a receptor, primary screen, counter-screen for OXTR agonist project, fluorescence, CHO-V1R cells; Vasopressin V1a receptor (Homo sapiens), P37288; Fluo-8 calcium fluorescence, agonist mode; 0% DMSO, 100% 3 nM vasopressin; activation, % at 3 µM; hit rate 0.25% among 320,000; AID 2797, 2010;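 active = activation above the mean activation of all tested compounds plus 3 SD, per screening run, cut at about 20% in these data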;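 note: signal is peak over basal fluorescence ratio across a 100 second FLIPR read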
Numbers stand for hits; 0 = inactive; - = no result given; + = active, no number. A selection: hits, their analogues and other compounds. The true share with any hit is near 0.58%.

SMILES	OXTR ag	zfTRPN1 agonist	TRPML3 ag	OXTR potentiator	V1R ag counter
Cc1cccc(C(=O)NC(=S)NNC(=O)c2ccc(Cl)cc2)c1	98	102	44	0	112
CC(=O)Oc1ccc2c(c1)Oc1cc(OC(C)=O)ccc1C21OC(=O)c2ccccc21	938	+	506	0	+
CCN(CC)c1ccc2cc(-c3nc4ccccc4[nH]3)c(=O)oc2c1	322.8	128.2	54.5	0	287.7
COc1ccc(OC)c(-c2c3cc(O)c(=O)cc-3oc3cc(O)c(O)cc23)c1	715	0	0	0	486
Nc1nc(Nc2cccc(F)c2)nc(NCCO)c1[N+](=O)[O-]	0	0	0	12.2	0
Cc1cc(OC(C)C(=O)NCc2cccnc2)c2c(C)cc(=O)oc2c1 (stereo unspecified)	0	-	-	0	0
CCN(CC)c1ccc2cc(-c3nc4ccccc4n3C)c(=O)oc2c1	0	0	0	0	0
CC(=O)Nc1cccc(NC(=O)CSc2nc3c(=O)n(C)c(=O)n(C)c3n2C)c1	0	-	-	0	0
CC[n+]1c(/C=C/c2c[nH]c3ccccc23)ccc2cc(C)ccc21	-	30	0	-	-
CC1(c2ccc(OC(F)F)cc2)NC(=O)N(CC(=O)c2ccc3c(c2)OCO3)C1=O (stereo unspecified)	41	-	-	0	39
CCc1cccc(NC(=O)Cn2c(=O)n(CCC(=O)NCC3CCCO3)c(=O)c3cc(OC)c(OC)cc32)c1 (stereo unspecified)	0	-	-	0	0
N#CC(C#N)=C1C=C2C=C(N3CCCCCC3)CCC2CC1 (stereo unspecified)	-	890.7	365.7	-	-
COc1ccccc1C(=O)NCCN1CCN(c2ccccc2)CC1	0	-	-	0	0
Cc1cc(C)c(S(=O)(=O)N2CCCCC2)c(C)c1N(C)S(=O)(=O)c1ccccc1	0	0	55	0	0
CCc1ccc(Cn2nnc(C(=O)Nc3ccc(OC)cc3OC)c2N)cc1	29.4	0	0	0	24.3
N#C/C(=C\c1ccc(N2CCOCC2)c([N+](=O)[O-])c1)c1nc2ccccc2[nH]1	0	0	0	0	0
OCc1cn(-c2ccccc2)nc1-c1ccc(-c2nn(-c3ccccc3)cc2CO)cc1	0	0	0	0	0
Cc1cccc(C(=O)NC(=S)NNC(=O)c2cccs2)c1	36	0	0	0	26
O=[N+]([O-])c1ccc(Oc2ccc(S(=O)(=O)Nc3ccccc3)cc2)cc1	31	21	0	0	22
O=C(C[C@H]1C/C=C\C[C@H](Cc2ccc(F)cc2)C(=O)O[C@@H](c2ccccc2)CNC1=O)N[C@H](CO)Cc1ccccc1	45	-	-	0	60
Cc1ccc(S(=O)(=O)N(C)c2c(C)ccc(S(=O)(=O)N3CCN(C)CC3)c2C)cc1	0	0	0	0	0
CCOc1cc(/C=N/N2CCOCC2)ccc1OCc1ccc(C(=O)OC)o1	0	382	144	0	0
COc1ccc(/C(C#N)=C/c2ccccn2)cc1	0	0	0	0	0
COc1cc(-c2noc(C)c2-c2ccc(N(C)C)nc2)cc(OC)c1OC	36	-	-	0	34
O=C(NCCCN1CCOCC1)c1cccc(NS(=O)(=O)c2ccc(Br)cc2)c1	0	-	-	0	0
SMILES	OXTR ag	zfTRPN1 agonist	TRPML3 ag	OXTR potentiator	V1R ag counter
COc1cc(/C=C2\SC(=S)N(C(Cc3ccccc3)C(=O)O)C2=O)ccc1O (stereo unspecified)	28.0	22.4	11.9	0	29.7
CC(=O)Nc1ccc(NC(=O)c2cccc3ccccc23)cc1	0	-	-	0	0
Cc1ccccc1NC(=O)CN1C(=O)N/C(=C\c2ccc(N3CCOCC3)c(F)c2)C1=O	0	0	0	9.9	0
COCCN(C(=O)COC(=O)Cc1coc2cc3c(cc12)CCC3)c1c(N)n(Cc2ccccc2)c(=O)[nH]c1=O	0	-	-	0	0
O=C1CCN2C=Nc3cccc4ccc1c2c34	38	0	0	0	29
CN(CCC#N)C(=O)COC(=O)C1c2ccccc2Oc2ccccc21	0	-	-	0	0
Cc1ccc(NC(=S)NC(=O)c2ccc(-c3ccc(Cl)cc3)o2)c(O)c1	0	0	0	0	0
CC(NC(=O)CN1C(=O)NC2(CCCCCC2)C1=O)c1ccccc1Cl (stereo unspecified)	0	-	-	0	0
Cc1ccc(S(=O)(=O)N2CCC(=O)N(C(COCc3ccc(Cl)cc3)C(C)C)CC2)cc1 (stereo unspecified)	0	0	14	0	0
O=C(CN1C(=O)C2C3CC(C(Br)C3Br)C2C1=O)N1CCOCC1 (stereo unspecified)	0	0	0	0	0
